Screening data: PubChem, The Scripps Research Institute Molecular Screening Center
Shown are actives, neighbours in structure and some others; about 4.5% of the full set was active somewhere.
OX1R antag-1: OX1R (human) antagonism; inhibition, % at 6.6 µM; O43613; 1.8% of 330,000 active; OX1R-expressing cells, FRET antagonist read-out; AID 485270; in the data active means inhibition mostly above about 38%, no sharp cut-off; inactive means mostly below about 40%;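 further: 0% = agonist challenge alone and 100% = reference antagonist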
Target sequence (O43613 whole entry, looked up): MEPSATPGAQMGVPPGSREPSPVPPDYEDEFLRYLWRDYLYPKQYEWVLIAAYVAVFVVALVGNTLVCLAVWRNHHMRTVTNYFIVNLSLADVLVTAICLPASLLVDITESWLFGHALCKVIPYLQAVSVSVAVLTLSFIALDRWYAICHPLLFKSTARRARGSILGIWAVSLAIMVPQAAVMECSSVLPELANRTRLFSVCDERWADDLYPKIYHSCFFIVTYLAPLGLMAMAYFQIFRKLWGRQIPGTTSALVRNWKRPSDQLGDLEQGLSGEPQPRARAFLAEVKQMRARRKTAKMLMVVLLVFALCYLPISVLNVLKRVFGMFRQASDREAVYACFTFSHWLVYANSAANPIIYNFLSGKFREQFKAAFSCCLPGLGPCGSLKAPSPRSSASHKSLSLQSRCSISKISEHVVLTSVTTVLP
TAAR1 agonist: human TAAR1 agonism; Q96RJ0; CHO RD-HGA16 TAAR1, Fluo-8 calcium fluorescence; vehicle wells 0%, saturating PEA agonist 100%; activation, % at 3 µM; 0.99% of 360,000 active;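 active means activation above the mean activation of all test compounds in the run plus 3 SD, cut at about 38% in these data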
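Assay system: CHO-derived RD-HGA16 cells with stable Gα16 and human TAAR1; timing: 17-24 h seeding, 75 min 37 °C dye, 30 min RT; read-out: % activation from peak over basal fluorescence ratio, DMSO-to-PEA scaled; measured by: kinetic Fluo-8 calcium fluorescence; benchmarks: low control DMSO, high control PEA (EC100); doses: 3 µM single concentration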
OX1R antag-2: blocks the human orexin 1 receptor. CHO/OX1R cells, Fluo-8 calcium fluorescence, orexin A. inhibition, % at 5 µM. 0.43% of 330,000 active;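 active means inhibition above its plate's threshold, mean inhibition of all tested compounds on the plate plus 3 SD, cut at about 37% in these data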;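 further: 0% = orexin A challenge wells and 100% = SB-334867-A antagonist wells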
TAAR1 antag: antagonists of human TAAR1 | 1.5% of 360,000 active | inhibition, % at 3 µM | CHO RD-HGA16 TAAR1, Fluo-8 calcium fluorescence, antagonist | Q96RJ0;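 active means inhibition above a per-plate cutoff, the mean inhibition of test compounds on that plate plus 3 SD, cut at about 49% in these data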;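 further: 0% = DMSO plus EC80 beta-PEA response and 100% = DMSO alone without agonist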
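Material: RD-HGA16 CHO cells with stable hTAAR1 and Gα16; Dosing: single nominal final test compound concentration of 3 µM; Schedule: seeding 17-24 h prior, 75-min 37 °C, 30-min RT dye loading; Detection: kinetic Fluo-8 calcium fluorescence measurement; Measure: % inhibition from peak post-agonist over basal fluorescence ratio; Benchmarks: vehicle and agonist controls.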
CHO parental Ca: counter-screen for OX1R antagonists: effect in parental CHO cells. AID 463079. inhibition, % at 5.6 µM. 0.63% of 330,000 active. parental CHO-K1, ATP-induced calcium, Fluo-8 fluorescence;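 active means inhibition above that plate's mean sample inhibition plus 3 SD, cut at about 26% in these data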;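 further: 0% = ATP-challenged DMSO wells and 100% = DMSO wells without ATP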
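Assay system: untransfected parental CHO cell line. Also added: ATP agonist challenge. Dosing: one dose, 5.6 µM nominal. Measured by: Fluo-8 fluorescence. Read-out: % inhibition. Benchmarks: ATP wells versus no-ATP DMSO wells. Repeats: no replicates.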
GPR7 antagonist: blocks human GPR7 receptor signaling; GPR7-expressing cells, fluorescence antagonist assay; AID 1861; P48145; inhibition, % at 4.4 µM; 1.1% of 290,000 active; in the data active means inhibition above about 16%, passing the limit was not always enough;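 further: cells stimulated with the agonist NPW; 0% = agonist with vehicle and 100% = vehicle without agonist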
TAAR1 ag confirm: confirmation of human TAAR1 agonists | activation, % at 3 µM | 82% of 2,400 active | CHO RD-HGA16 TAAR1, Fluo-8 calcium fluorescence; scaled: DMSO 0%, maximal phenethylamine 100% | shares compounds with TAAR1 agonist;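 active means activation above a cutoff set at the run's mean compound activation plus 3 SD, cut at about 39% in these data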
Ga16 ag counter: nonselective agonist in parental cells, TAAR1 agonist counter-screen | shares compounds with TAAR1 agonist | CHO-Ga16 parental, Fluo-8 calcium fluorescence; normalized to maximal ATP response, DMSO zero | activation, % at 3 µM | 50% of 2,400 active | AID 651787;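 active means activation above the run cutoff, the mean activation over all tested wells plus 3 SD, cut at about 12% in these data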;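 further: 0% = DMSO wells and 100% = maximal ATP response on the peak over basal ratio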
TAAR1 desensitize: counter-screen for human TAAR1 agonists: agonists that desensitize TAAR1. AID 651951. 46% of 2,400 active. inhibition, % at 3 µM. CHO RD-HGA16 hTAAR1, Fluo-8 calcium, beta-PEA response inhibition. shares compounds with TAAR1 agonist;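 active means inhibition above the run cutoff, the mean inhibition of all test compounds plus 3 SD, cut at about 49% in these data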;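 further: beta-PEA stimulus applied at its EC80; loss of beta-PEA calcium signal after compound pretreatment read as receptor desensitization; 0% = DMSO with beta-PEA at EC80 and 100% = DMSO alone without agonist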
Ga16 antag count: nonselective Ga16 antagonism, counter-screen; 39% of 2,400 active; shares compounds with TAAR1 agonist; CHO-Ga16 ATP-induced calcium, Fluo-8 fluorescence; AID 651952; inhibition, % at 3 µM;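 active means inhibition above the plate's mean compound inhibition plus 3 SD, computed per plate, cut at about 22% in these data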;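 further: 0% = EC80 ATP with DMSO and 100% = DMSO wells without ATP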
* marks the source's active call; other numbers are inactive results; . = no result given.

SMILES	OX1R antag-1	TAAR1 agonist	OX1R antag-2	TAAR1 antag	CHO parental Ca	GPR7 antagonist	TAAR1 ag confirm	Ga16 ag counter	TAAR1 desensitize	Ga16 antag count
Cn1c(=O)oc2cc(S(=O)(=O)CCC(=O)NCCc3ccccc3)ccc21	1	70*	-6	16	-10	6	30	0	14	7
O=C(Nc1nnc(-c2ccccc2)o1)c1ccc(Cl)cc1	23	76*	1	25	-7	-15	19	16*	8	15
O=C(O)CCCCN1C(=O)C=CC1=O	.	1	.	-17	.	.	.	.	.	.
COC(=O)C1NC(=O)N2C(C(=O)OC)C(C)(C)S[C@H]12 (stereo partly drawn)	4	5	-9	-2	-6	.	.	.	.	.
OC(c1ccc(Cl)c(Cl)c1)c1ncc(-c2ccccc2F)[nH]1 (stereo not drawn)	.	10	.	15	.	.	.	.	.	.
O=C(O)C1C2C=CC(C2)C1C(=O)NCCc1cccc(Cl)c1 (stereo not drawn)	16	.	-4	.	-9	-9	.	1	.	10
O=C(COC(=O)/C=C/c1ccccc1Cl)NCCNC(=O)COC(=O)/C=C/c1ccccc1Cl	18	1	-17	12	-11	-10	.	.	.	.
COc1ccc(N2CCN(c3nccs3)CC2)cc1	10	4	-13	-7	-5	-19	.	.	.	.
COCOCCn1cc(CN2CCS(=O)(=O)N(Cc3ccc(-c4ccc(OC)c(OC)c4)cc3)C(C)C2=O)nn1 (stereo not drawn)	.	4	.	3	.	.	.	.	.	.
COc1cc(C(=O)NNC(=S)NC(=O)c2ccccc2C)cc(OC)c1OC	11	63*	22	-4	0	-2	33	44*	6	11
CC(C)CC(N)c1csc(Nc2ccc(C(F)(F)F)cn2)n1 (stereo not drawn)	.	58*	.	25	.	.	54*	22*	31	26*
Cc1cc(Cl)nc(Cl)c1C(=O)NCCc1ccccc1	-6	.	-7	.	-6	.	.	2	.	8
CNc1nc(N)c([N+](=O)[O-])c(NC2CCCCC2)n1	.	60*	.	-22	.	-25	90*	42*	-2	-17
O=c1[nH]cc(NCCc2ccccc2)c(=O)[nH]1	16	.	-11	.	-21	-9	.	0	.	16
Cc1c(C(=O)NCc2ccc(C(F)(F)F)cc2)sc(=O)n1Cc1cccc(F)c1	.	127*	.	100*	.	.	114*	77*	97*	71*
CC(C)[C@H](NS(=O)(=O)c1ccc(F)cc1F)C(=O)N1CCC[C@H]1C(=O)NCCc1ccccc1Cl	.	49*	.	64*	.	.	76*	1	86*	11
COC(=O)COc1c(/C=C\c2nc(O)c([N+](=O)[O-])c(=O)[nH]2)cccc1OC	34	5	-12	-3	2	-9	.	.	.	.
CC(=O)C1=C(O)C(=O)N(CCc2ccccc2)C1c1ccccc1[N+](=O)[O-] (stereo not drawn)	37	67*	-7	43	5	-8	62*	3	17	6
Cc1cccc(Nc2cc(C)c3c(O)cccc3n2)c1C	19	94*	-23	82*	7	9	96*	22*	92*	17
Brc1ccccc1C1Cc2nnccc2CN1 (stereo not drawn)	.	1	.	5	.	.	.	.	.	.
Cn1c(-c2ccc3c(c2)OCO3)cnc1NC(=O)CCC(=O)NCCc1ccccc1	0	47*	5	24	-10	-9	40*	-1	9	10
O=C1CCCCC(=O)[C@H](O)C[C@H](COCc2ccccc2)O1	.	0	.	-3	.	.	.	.	.	.
O=C(NCC(c1ccco1)N1CCc2ccccc2C1)c1ccc(Cl)cc1 (stereo not drawn)	32	74*	-28	34	-18	.	38*	1	4	8
CC1CCCN(CCC(=O)c2ccc(Br)cc2)C1 (stereo not drawn)	8	75*	5	22	2	8	93*	3	57*	7
Cc1cc(S(=O)(=O)Nc2ccc(C(=O)NCC3(N4CCCCC4)CCCCC3)cc2)ccc1F	7	1	-25	2	-14	.	.	.	.	.
SMILES	OX1R antag-1	TAAR1 agonist	OX1R antag-2	TAAR1 antag	CHO parental Ca	GPR7 antagonist	TAAR1 ag confirm	Ga16 ag counter	TAAR1 desensitize	Ga16 antag count
Cc1cc(NC(=O)c2ccccc2)n(-c2nc3ccccc3[nH]2)n1	5	3	-38	14	-13	-6	.	.	.	.
NS(=O)(=O)c1ccc(CCNC(=O)CNCCc2ccccc2)cc1	-9	71*	2	18	-6	-15	90*	1	70*	4
COc1ccccc1/C=C(/NC(=O)c1ccccc1)C(=O)NCCCn1ccnc1	5	0	-15	-20	-10	0	.	.	.	.
O=C(NC(=S)NNC(=O)c1cccs1)c1ccc(Br)o1	4	116*	5	42	4	1	65*	46*	32	27*
O=C(Nc1ccc(F)cc1)Nc1cccnc1	.	64*	.	-4	.	3	81*	6	48	5
CCC(=O)N1CCC1(C)C(=O)Nc1ncc(C)s1 (stereo not drawn)	.	1	.	-8	.	.	.	.	.	.
CCOC(=O)C(NC(=O)CC)(N1CCc2ccccc2C1)C(F)(F)F (stereo not drawn)	6	93*	-16	96*	-2	2	111*	1	98*	10
Cc1cc(=O)[nH]c(SCC(=O)N2CCc3ccccc3C2)n1	3	77*	-16	56*	-13	-7	77*	5	20	12
O=C(COC(=O)c1ccc([N+](=O)[O-])o1)c1ccccc1	29	3	-11	7	-7	-7	.	.	.	.
